# From PubChem
# proKLK7 act: proKLK7 zymogen activators, primary screen, biochemical, fluorescence intensity | purified proKLK7, EDANS-DABCYL substrate fluorescence; 100% is mature enzyme control, 0% vehicle | 370,000 tested, 0.9% active | activation, % at 7 µM;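 active means activation above the mean of all tested compounds plus 3 SD, computed per campaign excluding outliers beyond control limits, cut at about 13% in these data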
# Target sequence (P49862 whole entry, looked up): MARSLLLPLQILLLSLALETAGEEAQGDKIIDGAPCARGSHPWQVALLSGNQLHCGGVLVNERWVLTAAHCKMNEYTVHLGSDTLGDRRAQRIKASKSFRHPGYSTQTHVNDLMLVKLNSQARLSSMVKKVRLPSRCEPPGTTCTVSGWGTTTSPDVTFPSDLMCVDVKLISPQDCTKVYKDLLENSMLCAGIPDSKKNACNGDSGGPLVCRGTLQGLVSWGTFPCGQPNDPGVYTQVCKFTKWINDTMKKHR
# procasp3 activ: activators of human procaspase-3 D3A mutant, primary screen, biochemical, absorbance, PC-3 D3A mutant, single concentration; Caspase-3 (Homo sapiens), P42574; 330,000 tested, 0.11% active; AID 463141, 2010; activation, % at 8.5 µM; recombinant procaspase-3 D3A, Ac-DEVD-pNA absorbance 405 nm;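 active means activation above the mean of all tested compounds plus 3 SD, cut at about 21% in these data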;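 further: 0% = DMSO alone and 100% = DMSO wells spiked with extra 5 µM PC-3 D3A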
# Target sequence (P42574 whole entry D9A/D28A/D175A): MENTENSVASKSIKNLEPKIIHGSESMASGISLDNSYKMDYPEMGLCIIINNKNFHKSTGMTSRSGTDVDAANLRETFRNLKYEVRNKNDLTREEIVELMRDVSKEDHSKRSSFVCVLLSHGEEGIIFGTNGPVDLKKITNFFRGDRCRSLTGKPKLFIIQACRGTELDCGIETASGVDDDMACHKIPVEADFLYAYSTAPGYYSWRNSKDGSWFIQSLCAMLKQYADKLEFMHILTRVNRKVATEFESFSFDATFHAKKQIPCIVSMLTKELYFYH
#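 System: Procaspase-3 D3A mutant. Medium: Zinc-free 300 mM NaCl, 50 mM HEPES, 0.01% Triton X-100. Schedule: 1 h preincubation plus 2 h reaction at 25 °C. Measured by: 405 nm absorbance of p-nitroaniline, reads at 0 and 120 min. Read-out: percent activation relative to control range.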
# Neddylation inh: inhibitors of cullin neddylation, primary screen, biochemical, TR-FRET, uHTS, NAE and Ubc12; NEDD8-conjugating enzyme Ubc12 (Homo sapiens) + NEDD8-activating enzyme E1 regulatory …; calls only at 25 µM; 360,000 tested, 0.58% active; AID 651699, 2012; in the data active means inhibition above about 36%
# procasp7 counter: procaspase-7 activators, primary screen, counter-screen for procaspase-3 activator project, biochemical, absorbance, HTS, human. AID 463210, 2010. activation, % at 8.5 µM. Caspase-7 (Homo sapiens), P55210. 330,000 tested, 0.093% active. recombinant procaspase-7, Ac-DEVD-pNA absorbance 405 nm; D23A/D198A/D206A triple mutant, cannot self-cleave; scale: DMSO 0, 5 µM enzyme 100;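 active means percent activation above the screen-wide mean plus 3 SD, cut at about 25% in these data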
#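 Test system: Procaspase-7 triple mutant (PC-7 D3A). Also added: Ac-DEVD-pNA substrate, 400 µM as added. Schedule: 1 h enzyme–compound preincubation and 2 h substrate reaction, both 25 °C. Signal: p-Nitroaniline absorbance at 405 nm, read at 0 and 120 min. Control set: low DMSO alone, high DMSO plus 5 µM PC-7.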
# PC3 dual counter: procaspase-3 activators, counter-screen for dual procaspase-3/7 activator project, biochemical, absorbance, PC-3 D3A mutant, human. activation, % at 8.5 µM. 290 tested, under 10 active. AID 493114, 2011. recombinant PC-3 D3A, Ac-DEVD-pNA absorbance 405 nm; aspartates 9, 28, 175 changed to alanine; 100% = enzyme control. shares compounds with procasp7 counter;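 active means mean percent activation across triplicates above a set limit taken from the earlier primary procaspase-3 screen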;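 further: 0% = DMSO wells and 100% = DMSO wells with 5 µM added PC-3 D3A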
# Procasp7 act: activation of procaspase-7 enzyme – biochemical, absorbance, human, dual procaspase-3/-7 activator project, confirmation; shares compounds with procasp7 counter; recombinant procaspase-7, Ac-DEVD-pNA absorbance 405 nm; D23A/D198A/D206A mutant that cannot self-cleave; 290 tested, under 10 active; activation, % at 8.5 µM;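 active means mean activation above a set limit carried over from the earlier primary screen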;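 further: 0% = DMSO only and 100% = DMSO with added 5 µM PC-7 enzyme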
# Neddyl conf: blockade of NEDD8 conjugation to cullin – biochemical, TR-FRET, single concentration, confirmation; calls only at 25 µM; 1,800 tested, 13% active; TR-FRET cullin neddylation biochemical assay; shares compounds with Neddylation inh; in the data active means inhibition above about 40%;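 further: neddylation substrate is the cullin 1 ring ligase complex with SKP2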
# KLK7 act conf: proKLK7 zymogen activators, confirmation, biochemical, fluorescence intensity, triplicate. shares compounds with proKLK7 act. purified proKLK7, EDANS-DABCYL substrate fluorescence; scaled: vehicle 0, mature enzyme 100. activation, % at 7 µM. 3,200 tested, 68% active. AID 686949, 2013;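 active means activation, as change over the incubation, above the mean of all tested compounds plus 3 SD, cut at about 13% in these data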
# EDANS interfere: EDANS-DABCYL substrate optical interference, artefact control for kallikrein-7 zymogen activator project, biochemical, fluorescence intensity, high throughput | shares compounds with proKLK7 act | no enzyme, 4 h; solvent 0%, active enzyme control 100% | activation, % at 7 µM | 3,200 tested, 80% active;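 active means activation above the all-compound mean plus 3 SD, ignoring values outside control-based bounds, cut at about 4.8% in these data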;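 further: value is the 4 h activation minus the activation read at time zero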
# * marks the source's active call; other numbers are inactive results; i = inactive; / = no result shown; + = active, no number. In the library only some 1.6% were active in any assay of this set; here they are far more common.
SMILES,proKLK7 act,procasp3 activ,Neddylation inh,procasp7 counter,others
Cc1cccc(-c2cccc3c4c([nH]c23)[C@@H]2C[C@H](N(C)C(=O)c3ccco3)[C@H]([C@H](C)O)CN2CC4)c1,-1,/,/,/,
O=C(OC12CCCN(C1)/C(=C/c1cccc(Cl)c1)C2)c1ccno1 (stereo not given),0,/,/,/,
COc1ccc(-c2cc(C(=O)OC3CCOC3=O)c3ccccc3n2)cc1 (stereo not given),97*,26*,/,28*,PC3 dual counter=18;Procasp7 act=12;KLK7 act conf=9;EDANS interfere=12*
NC(=S)c1cc2ccc(O)cc2oc1=O,24*,/,/,/,KLK7 act conf=70*;EDANS interfere=73*
O=C(Nc1cc(C(F)(F)F)ccc1-n1cncn1)c1ccc([N+](=O)[O-])o1,0,1,i,5,
Cc1cc(-c2nc3cccnc3s2)ccc1NS(=O)(=O)c1cccs1,71*,17,/,26*,PC3 dual counter=-28;Procasp7 act=-34;KLK7 act conf=66*;EDANS interfere=57*
CC(C)n1ncc2c(C(=O)NCCOc3ccccc3F)cc(C3CC3)nc21,0,-7,+,-14,Neddyl conf=i
CCOc1ccc(N=CC2=C(O)CC(c3ccco3)CC2=O)cc1 (stereo not given),0,38*,i,54*,PC3 dual counter=19;Procasp7 act=13
Fc1cccc(Nc2nc3ccccc3n3nnnc23)c1,0,8,/,6,
COC(=O)C1=CN(Cc2cccs2)C=C(C(=O)OC)C1c1ccc(OC)cc1OC,-16,2,/,8,
COc1ccc(/C=C/c2ccccc2)cc1[C@H]1[C@H]2C=CC[C@@H](C)[C@@H]2C(=O)N1Cc1ccccc1,0,8,+,5,Neddyl conf=i
Cc1ccc(-n2c(SCC(=O)Nc3ccc(S(=O)(=O)Nc4nccs4)cc3)nnc2-c2cccs2)cc1,0,/,/,/,
Cc1cccc(C)c1NC(=O)c1cnccn1,0,13,i,1,
O=C(CSc1nnc2ccccn12)NC(=O)c1ccccc1Cl,2,-6,i,5,
CC(=O)c1cc(-c2ccccc2)n(CC(=O)NCc2ccc(F)cc2)c1C,0,/,/,/,
Cc1c(OC(C)C(=O)N2C[C@H]3C[C@@H](C2)c2cccc(=O)n2C3)ccc2c3c(c(=O)oc12)CCC3 (stereo not given in full),-13,3,i,-6,
CCCS(=O)(=O)c1c(S(=O)(=O)CCC)c2cc(-c3ccncc3)ccn2c1C(=O)OC,66*,29*,/,34*,PC3 dual counter=-29;Procasp7 act=-35;KLK7 act conf=67*;EDANS interfere=65*
C[C@H](CO)N1C[C@H](C)[C@@H](CN(C)S(=O)(=O)c2ccccc2)Oc2ccc(NC(=O)CCN3CCOCC3)cc2C1=O,1,-1,i,-6,
COc1cccc(/C=N/Nc2ncc(C)c(=O)[nH]2)c1OC,0,-1,+,10,Neddyl conf=i
COc1ccc(Cn2cc3c(-c4ccc(F)cc4)nnc-3c3cc(OC)c(OC)cc32)cc1,-35,0,/,22,
COc1ccc(Sc2cccc3c2S(=O)(=O)N(C2CC2)C[C@@H](COCc2ccccc2)O3)cc1OC,0,/,/,/,
COc1ccc(C(C(=O)NC2CCCC2)N(Cc2cccnc2)C(=O)Cc2cccs2)c(OC)c1 (stereo not given),0,0,i,1,
Cc1nn(-c2ccccc2)c2nc(N)c(C(N)=O)cc12,14*,-8,/,-7,KLK7 act conf=15*;EDANS interfere=17*
Cc1c(Cc2ccccc2)c(=O)oc2cc(O)cc(O)c12,55*,21,i,26*,PC3 dual counter=-28;Procasp7 act=-34;KLK7 act conf=64*;EDANS interfere=76*
COc1ccc2nc3cc(Cl)ccc3c(Nc3cc(C(C)C)c(O)cc3C)c2c1,20*,-18,i,26*,PC3 dual counter=-18;Procasp7 act=-23;KLK7 act conf=0;EDANS interfere=2
SMILES,proKLK7 act,procasp3 activ,Neddylation inh,procasp7 counter,others
O=C(CC1CC2CCC1C2)NC1CCCCCCC1 (stereo not given),0,-5,i,13,
Cc1ccc(Cc2c(-c3cccc(Cl)c3)nc3c(C)cc(Br)cn23)cc1,0,/,i,/,
NC(=O)c1ncn([C@@H]2O[C@H](C(=O)N[C@H](Cc3ccccc3)C(=O)N3CCN(CC(=O)Nc4ccccn4)CC3)[C@@H](O)[C@H]2O)n1,0,/,/,/,
COCCCNC(=S)N/N=C/c1ccc(N(C)C)cc1Cl,-9,-1,/,2,
COc1ccc(Nc2oc(COc3ccccc3OC)nc2C#N)cc1,0,-16,+,-30,Neddyl conf=i
CNS(=O)(=O)c1cccc(C(=O)OCc2cc(=O)oc3c(C)c(O)ccc23)c1,265*,0,i,3,KLK7 act conf=603*;EDANS interfere=607*
COC(=O)[C@]12C[C@H](CC(=O)N3CCCCC3)C(=O)N(CCC3=CCCCC3)C1=C[C@H](C1CCCC1)O[C@@H]2C,0,/,/,/,
COCCN1C=C(C(=O)OC)C(c2ccc3c(c2)OCO3)C(C(=O)OC)=C1,-1,0,+,8,Neddyl conf=+
CCCc1cc(-n2ccnc2)n2c(nc3ccccc32)c1C#N,3,-4,/,-1,
COc1cccc(-c2cc3nc(-c4ccccc4)cc(N4CCCC(O)C4)n3n2)c1 (stereo not given),-48,36*,i,50*,PC3 dual counter=-11;Procasp7 act=-11
COc1ccc(-c2cc3nc(-c4ccccc4)cc(N4CCC5(CC4)OCCO5)n3n2)cc1,-9,23*,i,36*,PC3 dual counter=-28;Procasp7 act=-36
CCC(NC(=O)c1ccccc1O)c1ccccc1 (stereo not given),-13,2,+,3,Neddyl conf=i
S=C(Nc1ccc2nc(-c3ccccn3)c(-c3ccccn3)nc2c1)N1CCCCCC1,6,-10,i,-15,
CN(CC(=O)Nc1ccccc1C(F)(F)F)C(=O)c1cc(Cl)nc2ccccc12,0,10,i,10,
